Assay results from ChEMBL document CHEMBL3286129, “Optimization of peptidomimetic boronates bearing a P3 bicyclic scaffold as proteasome inhibitors” (Eur J Med Chem, 2014).
pKi: −log10 of the molar value. The source made the active and inactive calls. The rule behind the calls is not given here.

What was measured:
NCI-H322M = experiment: Growth inhibition of human NCI-H322M cells; format: functional
NCI-H522 = experiment: Growth inhibition of human NCI-H522 cells; format: functional
COLO 205 = experiment: Growth inhibition of human COLO205 cells; format: functional
HT-29 = experiment: Growth inhibition of human HT-29 cells; format: functional
SF-268 = experiment: Growth inhibition of human SF268 cells; format: functional
[1] = Growth inhibition of human SF295 cells; format: functional; details: SF-295
SNB-19 = experiment: Growth inhibition of human SNB19 cells; format: functional
[2] = Growth inhibition of human LOXIMVI cells; format: functional; details: LOX IMVI
Malme-3M = experiment: Growth inhibition of human MALME-3M cells; format: functional
MDA-MB-435 = experiment: Growth inhibition of human MDA-MB-435 cells; format: functional
SK-MEL-5 = experiment: Growth inhibition of human SK-MEL-5 cells; format: functional
IGROV-1 = experiment: Growth inhibition of human IGROV1 cells; format: functional
[3] = Growth inhibition of human OVCAR4 cells; format: functional
[4] = Growth inhibition of human OVCAR8 cells; format: functional
SK-OV-3 = experiment: Growth inhibition of human SKOV3 cells; format: functional
[5] = Growth inhibition of human RXF393 cells; format: functional
SN12C = experiment: Growth inhibition of human SN12C cells; format: functional
[6] = Growth inhibition of human UO31 cells; format: functional; details: UO-31
DU-145 = experiment: Growth inhibition of human DU145 cells; format: functional
MCF7 = experiment: Growth inhibition of human MCF7 cells; format: functional
MDA-MB-231 = experiment: Growth inhibition of human MDA-MB-231 cells; format: functional
[7] = Growth inhibition of human Hs 578T cells; format: functional
[8] = target: T1, Proteasome Macropain subunit MB1 (Homo sapiens, UniProt P28074); experiment: Inhibition of chymotrypsin-like activity of 20S proteasome in human erythrocytes using Suc-Leu-Leu-Val-Tyr-AMC as substrate by fluorescence assay; details: read-out: Ki
T1 sequence (P28074 whole entry): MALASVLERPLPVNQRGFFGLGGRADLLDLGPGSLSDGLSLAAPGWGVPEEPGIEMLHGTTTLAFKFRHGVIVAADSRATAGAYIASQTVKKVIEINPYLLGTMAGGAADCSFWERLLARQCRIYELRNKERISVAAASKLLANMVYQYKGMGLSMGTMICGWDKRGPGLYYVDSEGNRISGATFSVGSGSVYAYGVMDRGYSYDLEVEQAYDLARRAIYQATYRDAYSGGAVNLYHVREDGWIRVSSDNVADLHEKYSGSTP

[9] = target: Proteasome Macropain subunit (Homo sapiens) (UniProt P49721); experiment: Inhibition of trypsin-like activity of 20S proteasome in human erythrocytes using Boc-Leu-Arg-Arg-AMC as substrate by fluorescence assay; format: cell-based
Chain of Proteasome Macropain subunit (Homo sapiens) (P49721 whole entry): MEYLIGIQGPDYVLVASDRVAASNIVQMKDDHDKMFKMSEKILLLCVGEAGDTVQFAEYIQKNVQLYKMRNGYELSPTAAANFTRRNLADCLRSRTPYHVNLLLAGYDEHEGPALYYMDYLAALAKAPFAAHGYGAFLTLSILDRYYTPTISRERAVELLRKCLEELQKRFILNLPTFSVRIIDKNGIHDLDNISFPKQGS
Method in brief: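 Human 20S proteasome 0.0025 mg/mL at 30 °C in 50 mM Tris pH 7.4, 50 mM NaCl, 0.5 mM EDTA, 0.03% SDS, 7.5% DMSO. Varied inhibitor concentrations; AMC release monitored continuously for 10 min, ex 380/em 460 nm. Ki derived from progress-curve IC50 fit.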

Chymotrypsinogen A = Chymotrypsinogen A (Bos taurus, UniProt P00766); experiment: Inhibition of bovine pancreatic alpha-chymotrypsin using Suc-Leu-Leu-Val-Tyr-AMC as substrate by fluorescence assay; details: read-out: Ki
Method in brief: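 Enzyme incubated at 20 °C in 50 mM Tris pH 8.0, 100 mM NaCl, 5 mM EDTA, 7.5% DMSO with varied inhibitor concentrations. Substrate hydrolysis followed for 10 min. Ki from progress curves; mean of three determinations.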

[10] = Cytotoxicity against human leukemia cells assessed as cell growth at 10 uM relative to control; format: functional; details: read-out: Activity
Method in brief: (§1)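 Single-concentration screen against a panel of human cancer cell lines. Each value is the mean percent growth across the cell lines of that tumour subpanel.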

[11] = Cytotoxicity against human CNSC cells assessed as cell growth at 10 uM relative to control; format: functional; details: read-out: Activity; method in brief: as §1
[12] = Cytotoxicity against human renal cancer cells assessed as cell growth at 10 uM relative to control; format: functional; details: Cancer cell lines, read-out: Activity; method in brief: as §1
[13] = Cytotoxicity against human breast cancer cells assessed as cell growth at 10 uM relative to control; format: functional; details: Cancer cell lines, read-out: Activity; method in brief: as §1
[14] = Growth inhibition of human MOLT4 cells; format: functional
SR = experiment: Growth inhibition of human SR cells; format: functional
HOP-62 = experiment: Growth inhibition of human HOP62 cells; format: functional
[15] = Growth inhibition of human HOP92 cells; format: functional
NCI-H226 = experiment: Growth inhibition of human NCI-H226 cells; format: functional
[16] = read-out: LC50 (the source's name)

## CC(C)C[C@H](NC(=O)Cn1ccc2ccc(Br)cc2c1=O)B(O)O
NCI-H322M
  GI50: > 100 µM
  TGI: > 100 µM
NCI-H322M; [16]
  CC50: > 100 µM
NCI-H522
  GI50: 0.59 µM
  LC50: 9.06 µM
  TGI: 2.54 µM
COLO 205
  GI50: 2.83 µM
  TGI: > 100 µM
COLO 205; [16]
  CC50: > 100 µM
HT-29
  GI50: 0.73 µM
  LC50: > 100 µM
  TGI: 5.52 µM
SF-268
  GI50: 3.76 µM
  LC50: > 100 µM
  TGI: 31.9 µM
[1]
  GI50: 2.03 µM
  LC50: 86.4 µM
  TGI: 15.9 µM
SNB-19
  GI50: 3.86 µM
  TGI: > 100 µM
SNB-19; [16]
  CC50: > 100 µM
[2]
  GI50: 0.43 µM
  TGI: 1.85 µM
[2]; [16]
  CC50: 7.21 µM
Malme-3M
  GI50: 4.31 µM
  TGI: > 100 µM
Malme-3M; [16]
  CC50: > 100 µM
MDA-MB-435
  GI50: 0.33 µM
  TGI: 1.29 µM
MDA-MB-435; [16]
  CC50: 5.88 µM
SK-MEL-5
  GI50: 0.8 µM
  LC50 (concentration killing 50% of cells): 7.88 µM
  TGI: 2.65 µM
IGROV-1
  GI50: 6.16 µM
  LC50: > 100 µM
  TGI: 46.9 µM
[3]; OVCAR-4
  GI50: 4.94 µM
  TGI: > 100 µM
[3]; OVCAR-4, read-out: LC50 (the source's name)
  CC50: > 100 µM
[4]; OVCAR-8
  GI50: 3.53 µM
  TGI: > 100 µM
[4]; OVCAR-8, read-out: LC50 (the source's name)
  CC50: > 100 µM
SK-OV-3
  GI50: 8.73 µM
  LC50: > 100 µM
  TGI: > 100 µM
[5]; RXF 393
  GI50: 0.43 µM
  TGI: 1.77 µM
[5]; RXF 393, read-out: LC50 (the source's name)
  CC50: 5.99 µM
SN12C
  GI50: 3.52 µM
  TGI: 55.2 µM
SN12C; [16]
  CC50: > 100 µM
[6]
  GI50: 1.61 µM
  LC50: 61.6 µM
  TGI: 11.1 µM
DU-145
  GI50: 6.05 µM
  TGI: > 100 µM
DU-145; [16]
  CC50: > 100 µM
MCF7
  GI50: 0.42 µM
  TGI: > 100 µM
MCF7; [16]
  CC50: > 100 µM
MDA-MB-231
  GI50: 3.18 µM
  TGI: 19.8 µM
MDA-MB-231; [16]
  CC50: > 100 µM
[7]
  GI50: 2.94 µM
  TGI: 75.1 µM
[7]; [16]
  CC50: > 100 µM
[8]
  pKi: 7.28
[9]
  inhibition: inactive
Chymotrypsinogen A
  pKi: 6.54
[10]
  growth at 10 µM: 0.57%
[11]
  growth at 10 µM: 24.3%
[12]
  growth at 10 µM: -8.89%
[13]
  growth at 10 µM: 2.23%
[14]; MOLT-4
  GI50: 0.3 µM
  TGI: 1.57 µM
[14]; MOLT-4, read-out: LC50 (the source's name)
  CC50: > 100 µM
SR
  GI50: 0.27 µM
  TGI: 12.2 µM
SR; [16]
  CC50: > 100 µM
HOP-62
  GI50: 4.94 µM
  TGI: 27.6 µM
HOP-62; [16]
  CC50: > 100 µM
[15]; HOP-92
  GI50: 2.56 µM
  TGI: 8.7 µM
[15]; HOP-92, read-out: LC50 (the source's name)
  CC50: > 100 µM
NCI-H226
  GI50: 0.47 µM
  TGI: 1.84 µM
NCI-H226; [16]
  CC50: 5.39 µM
